Active and inactive are the calls of the source. No cut-off for these calls is given here.
Experiments:
[1] = molecular target: T1, 3-keto-steroid reductase/17-beta-hydroxysteroid dehydrogenase 7 (Homo sapiens) (UniProt P56937); assay: Inhibition of human 17beta-HSD7 expressed in HEK293 cells assessed as inhibition of reduction of [14C]dihydrotestosterone into [14C]5alpha-androstane-3beta,17beta-diol at 3 uM after 18 hrs; type: cell-based
T1 sequence (whole entry): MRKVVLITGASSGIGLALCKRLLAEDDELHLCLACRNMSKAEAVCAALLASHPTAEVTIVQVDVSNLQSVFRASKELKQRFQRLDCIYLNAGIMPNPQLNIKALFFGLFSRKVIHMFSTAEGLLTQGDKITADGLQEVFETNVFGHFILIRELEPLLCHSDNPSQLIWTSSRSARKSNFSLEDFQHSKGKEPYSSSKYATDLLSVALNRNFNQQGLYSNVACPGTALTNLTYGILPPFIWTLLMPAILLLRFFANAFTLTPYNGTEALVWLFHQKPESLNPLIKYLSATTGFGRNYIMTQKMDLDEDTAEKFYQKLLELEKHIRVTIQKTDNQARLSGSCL
How it was run: (§1)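 Intact HEK-293 cells stably overexpressing h17β-HSD7 (pCMV-neo, G-418 selected) were plated at 500 000 cells/well in MEM with 10% fetal calf serum at 37 °C. Fresh medium received 15 000 cpm (~150 nM) [4-14C]-DHT plus ethanolic inhibitor, and cells were incubated 18 h. Steroids were extracted twice with diethyl ether. Assays were done in duplicate.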

[2] = molecular target: T2, 3-oxo-5-alpha-steroid 4-dehydrogenase 2 (Homo sapiens) (UniProt P31213); assay: Inhibition of human 5alpha reductase 2 expressed in HEK293 cells assessed as inhibition of conversion of [14C]4-androstene-3,17-dione to [14C]5R-androstane-3,17-dione at 0.3 uM after 3 hrs; type: cell-based
T2 sequence (whole entry): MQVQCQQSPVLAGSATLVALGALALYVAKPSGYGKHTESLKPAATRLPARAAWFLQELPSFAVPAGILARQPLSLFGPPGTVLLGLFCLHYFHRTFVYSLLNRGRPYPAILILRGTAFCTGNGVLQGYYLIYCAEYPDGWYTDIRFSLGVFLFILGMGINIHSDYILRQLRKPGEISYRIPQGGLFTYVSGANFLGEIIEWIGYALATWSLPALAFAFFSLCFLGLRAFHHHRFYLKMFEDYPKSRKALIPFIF
How it was run: (§2)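 Intact HEK-293 cells transfected with pCMV-neo-h5α-reductase type 1 or type 2 were plated at 500 000 cells/well at 37 °C. They were incubated with 15 000 cpm [14C]-Δ4-dione and inhibitor (final 0.3 or 3 μM), in duplicate, for 1 h (type 1) or 3 h (type 2). Steroids were extracted and separated by TLC (toluene/EtOAc 4:1). Radioactivity gave % transformation and % inhibition.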

[3] = molecular target: T3, 3-keto-steroid reductase/17-beta-hydroxysteroid dehydrogenase 7 (Homo sapiens, UniProt P56937); assay: Inhibition of human 17beta-HSD7 expressed in HEK293 cells assessed as inhibition of reduction of [14C]estrone into [14C]estradiol after 7 hrs; type: cell-based
T3 sequence (P56937 whole entry): T1 sequence (whole entry)
How it was run: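 Intact HEK-293 cells stably overexpressing h17β-HSD7 were plated at 500 000 cells/well in MEM/10% FCS at 37 °C. Fresh medium received 15 000 cpm (~150 nM, below Km) [4-14C]-estrone plus ethanolic inhibitor for 7 h. Steroids were extracted with diethyl ether. Screening used two inhibitor concentrations in duplicate or triplicate and is reported as % inhibition of E1→E2.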

[4] = molecular target: T4, 17-beta-hydroxysteroid dehydrogenase type 1 (Homo sapiens) (UniProt P14061); assay: Inhibition of human 17beta-HSD1 expressed in HEK293 cells assessed as inhibition of reduction of [14C]estrone into [14C]estradiol at 0.1 uM; type: cell-based
T4 sequence (whole entry): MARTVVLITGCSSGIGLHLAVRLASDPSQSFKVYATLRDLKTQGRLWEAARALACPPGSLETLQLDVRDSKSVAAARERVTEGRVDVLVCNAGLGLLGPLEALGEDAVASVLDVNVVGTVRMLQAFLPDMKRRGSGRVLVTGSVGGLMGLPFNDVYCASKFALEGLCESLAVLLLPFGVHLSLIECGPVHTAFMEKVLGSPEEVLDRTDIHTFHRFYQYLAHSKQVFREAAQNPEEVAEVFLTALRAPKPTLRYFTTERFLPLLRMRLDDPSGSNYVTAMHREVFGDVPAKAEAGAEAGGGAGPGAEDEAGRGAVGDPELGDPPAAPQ
How it was run: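 Enzyme source: sonicated HEK-293 cells transfected with the h17β-HSD1 gene. Inhibitor was dissolved in ethanol and tested at final concentrations of 0.1 and 1 μM. The [14C]-E1 to [14C]-E2 assay was run as in an earlier report.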

[5] = molecular target: T5, 3-oxo-5-alpha-steroid 4-dehydrogenase 1 (Homo sapiens) (UniProt P18405); assay: Inhibition of human 5alpha reductase 1 expressed in HEK293 cells assessed as inhibition of conversion of [14C]4-androstene-3,17-dione to [14C]5R-androstane-3,17-dione at 0.3 uM after 1 hr; type: cell-based; how it was run: as §2
T5 sequence (whole entry): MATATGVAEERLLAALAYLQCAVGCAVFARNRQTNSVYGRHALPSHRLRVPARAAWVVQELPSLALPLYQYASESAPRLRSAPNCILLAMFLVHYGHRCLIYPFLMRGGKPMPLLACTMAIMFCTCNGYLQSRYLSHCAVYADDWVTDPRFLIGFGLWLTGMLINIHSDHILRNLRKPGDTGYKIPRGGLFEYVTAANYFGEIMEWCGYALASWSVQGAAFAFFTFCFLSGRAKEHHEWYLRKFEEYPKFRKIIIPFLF

HEK293 = assay: Inhibition of human 17beta-HSD5 expressed in HEK293 cells assessed as inhibition of conversion of [14C]4-androstene-3,17-dione to [14C]testosterone at 0.3 uM after 20 hrs; type: cell-based
How it was run: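 Intact HEK-293 cells stably transfected with pCMV-neo-h17β-HSD5 were plated at 500 000 cells/well. They were incubated with 15 000 cpm [4-14C]-Δ4-dione and inhibitor in ethanol (0.3 or 3 μM) for 20 h at 37 °C, 5% CO2, in triplicate. Steroids were then extracted, separated and quantified.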

[6] = molecular target: T1, 3-keto-steroid reductase/17-beta-hydroxysteroid dehydrogenase 7 (Homo sapiens); assay: Inhibition of human 17beta-HSD7 expressed in HEK293 cells assessed as inhibition of reduction of [14C]dihydrotestosterone into [14C]5alpha-androstane-3beta,17beta-diol at 0.3 uM after 18 hrs; type: cell-based; how it was run: as §1
[7] = molecular target: T1, 3-keto-steroid reductase/17-beta-hydroxysteroid dehydrogenase 7 (Homo sapiens); details: HEK293, at 0.3 µM

| inhibition [1] [%] | inhibition [2] | IC50 [3] [nM] | inhibition [4] | inhibition [5] | inhibition [6] [%] | inhibition [7] [%] | SMILES | inhibition (HEK293) [%] |
| --- | --- | --- | --- | --- | --- | --- | --- | --- |
| 69 | inactive | 189 | – | – | – | – | CCCCCCCN(C)[C@H]1CC[C@H]2[C@@H]3CC[C@H]4N(C)C(=O)CC[C@]4(C)[C@H]3CC[C@]12C | – |
| 69 | inactive | – | inactive | inactive | – | – | CC1(C)CC[C@@]2(CC[C@H]3[C@@H]4CC[C@H]5NC(=O)CC[C@]5(C)[C@H]4CC[C@@]32C)OC1=O | 90 |
| 69 | – | 195 | – | – | 49 | – | CCCCCCCCCCN(C=O)C1CC[C@H]2[C@@H]3CC[C@H]4N(C)C(=O)CC[C@]4(C)[C@H]3CC[C@]12C (some centres undefined) | – |
| 69 | – | 116 | inactive | Active | – | – | CN1C(=O)CC[C@]2(C)[C@H]3CC[C@@]4(C)[C@@H](CC[C@@]45CCC(C)(C)C(=O)O5)[C@@H]3CC[C@@H]12 | 90 |
| 69 | inactive | – | – | – | – | 76 | CCCCCCCN(CCCC)[C@H]1CC[C@H]2[C@@H]3CC[C@H]4N(C)C(=O)CC[C@]4(C)[C@H]3CC[C@]12C | – |

From ChEMBL document CHEMBL1154295, “Potent and selective steroidal inhibitors of 17beta-hydroxysteroid dehydrogenase type 7, an enzyme that catalyzes the reduction of the key hormones estrone and dihydrotestosterone” (J Med Chem, 2009)
